Reference: ChEMBL document CHEMBL1126160, “Synthesis and structure-activity relationships of 7-diazabicycloalkylquinolones, including danofloxacin, a new quinolone antibacterial agent for veterinary medicine” (J Med Chem, 1992)
Converted amounts (≈) assume the structure as drawn.

Key:
Type in all cases: functional
[1] = test system: Actinobacillus pleuropneumoniae; experiment: In vitro antibacterial activity against anaerobically grown Actinobacillus pleuropneumoniae ([…])
In short: (§1)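 Agar dilution MICs. Anaerobic strains were tested on tryptose agar with 5% bovine blood and incubated 48 h at 39 °C in an anaerobe chamber under N2/CO2/H2 (80:10:10).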

Trueperella pyogenes = experiment: In vitro antibacterial activity against anaerobically grown Actinomyces pyogenes (14D002); in short: as §1
Phocaeicola vulgatus = experiment: In vitro antibacterial activity against anaerobically grown Bacteroides vulgatus (78D029); in short: as §1
[2] = test system: Bordetella bronchiseptica; experiment: In vitro antibacterial activity against aerobically grown Bordetella bronchiseptica (73A009)
In short: (§2)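 Agar dilution MICs. Aerobic strains were tested on brain heart infusion agar and incubated aerobically at 37 °C for 18–20 h.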

Escherichia coli [3] = experiment: In vitro antibacterial activity against aerobically grown Escherichia coli (51A538); in short: as §2
Escherichia coli [4] = experiment: Escherichia coli DNA cleavage endpoint value which is the minimum amount required (in micro g/mL) to induce detectable cleavage of supercoiled pBR322 substrate to linear form (gyrase); settings: read-out: MIC
In short: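 DNA gyrase A and B subunits were purified from E. coli overproducers. About 2 units of holoenzyme were incubated with pBR322 in Tris-HCl pH 7.5 containing MgCl2, spermidine, DTT, 0.2 mM ATP, BSA and tRNA. Drug was added as 2-fold serial dilutions, and reactions ran for 60 min at 25 °C. Reactions were stopped with SDS and proteinase K, then run on agarose and stained with ethidium. The endpoint was the lowest concentration giving detectable linear DNA.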

[5] = In vitro antibacterial activity against Aerobically grown Pasteurella haemolytica (59B018); settings: Mannheimia haemolytica; in short: as §2
Pasteurella multocida = experiment: In vitro antibacterial activity against aerobically grown Pasteurella multocida (59A006); in short: as §2
Salmonella enterica = experiment: In vitro antibacterial activity against aerobically grown Salmonella choleraesuis (58B015)
Staphylococcus aureus = experiment: In vitro antibacterial activity against aerobically grown Staphylococcus aureus (54B004); in short: as §2
[6] = In vitro evaluation for antibacterial activity against anaerobically grown Treponema hyodysenteriae (94A007); settings: Brachyspira hyodysenteriae
Clostridium perfringens = experiment: microbe, parasite or virus in culture

| Compound | MIC [1] | MIC (Trueperella pyogenes) | MIC (Phocaeicola vulgatus) | MIC [2] | MIC (Escherichia coli [3]) | minimum concentration inducing gyrase-mediated DNA cleavage (Escherichia coli [4]) | MIC [5] | MIC (Pasteurella multocida) | MIC (Salmonella enterica) | MIC (Staphylococcus aureus) | MIC [6] | MIC (Clostridium perfringens) |
| --- | --- | --- | --- | --- | --- | --- | --- | --- | --- | --- | --- | --- |
| O=C(O)c1cn(-c2ccc(F)cc2)c2c(F)c(N3C[C@@H]4C[C@H]3CN4)c(F)cc2c1=O | 0.1 mg/L (≈ 0.241 µM) | > 3.13 mg/L | > 3.13 mg/L | > 1.56 mg/L | 0.1 mg/L (≈ 0.241 µM) | 0.78 µg/mL | 0.1 mg/L (≈ 0.241 µM) | 0.1 mg/L (≈ 0.241 µM) | 0.2 mg/L (≈ 0.481 µM) | 0.78 mg/L (≈ 1.88 µM) | 0.78 mg/L (≈ 1.88 µM) | 0.2 mg/L (≈ 0.481 µM) |
| CN1[C@@H]2CC[C@H]1CN(c1c(F)cc3c(=O)c(C(=O)O)cn(CCF)c3c1F)C2 | 0.39 mg/L (≈ 0.986 µM) | > 3.13 mg/L | > 3.13 mg/L | 6.25 mg/L (≈ 15.8 µM) | 0.78 mg/L (≈ 1.97 µM) | 0.39 µg/mL | 0.78 mg/L (≈ 1.97 µM) | 0.39 mg/L (≈ 0.986 µM) | 1.56 mg/L (≈ 3.95 µM) | 1.56 mg/L (≈ 3.95 µM) | > 3.13 mg/L | 0.78 mg/L (≈ 1.97 µM) |
| CCn1cc(C(=O)O)c(=O)c2cc(F)c(N3CC[C@H]4CCC(C3)N4C)c(F)c21 | 0.78 mg/L (≈ 1.99 µM) | > 3.13 mg/L | > 3.13 mg/L | 1.56 mg/L (≈ 3.99 µM) | 0.39 mg/L (≈ 0.996 µM) | 3.12 µg/mL | 0.78 mg/L (≈ 1.99 µM) | 0.2 mg/L (≈ 0.511 µM) | 1.56 mg/L (≈ 3.99 µM) | 0.78 mg/L (≈ 1.99 µM) | > 3.13 mg/L | 3.13 mg/L (≈ 8 µM) |
| CN1C2CC[C@@H]1CCN(c1cc3c(cc1F)c(=O)c(C(=O)O)cn3C)C2 | – | – | – | > 25 mg/L | 6.25 mg/L (≈ 17.4 µM) | 6.25 µg/mL | 6.25 mg/L (≈ 17.4 µM) | 6.25 mg/L (≈ 17.4 µM) | 6.25 mg/L (≈ 17.4 µM) | 1.56 mg/L (≈ 4.34 µM) | – | – |
| CN1C[C@@H]2C[C@H]1CN2c1nc2c(cc1F)c(=O)c(C(=O)O)cn2-c1ccc(F)cc1 | 0.1 mg/L (≈ 0.242 µM) | > 3.13 mg/L | 3.13 mg/L (≈ 7.59 µM) | > 1.56 mg/L | 0.2 mg/L (≈ 0.485 µM) | 1.56 µg/mL | 0.05 mg/L (≈ 0.121 µM) | 0.02 mg/L (≈ 0.0485 µM) | 0.2 mg/L (≈ 0.485 µM) | 0.2 mg/L (≈ 0.485 µM) | 3.13 mg/L (≈ 7.59 µM) | 0.39 mg/L (≈ 0.946 µM) |
| CN1[C@@H]2CC[C@H]1CN(c1cc3c(cc1F)c(=O)c(C(=O)O)cn3C)C2 | 0.78 mg/L (≈ 2.26 µM) | 3.13 mg/L (≈ 9.06 µM) | 12.5 mg/L (≈ 36.2 µM) | > 25 mg/L | 3.13 mg/L (≈ 9.06 µM) | 3.12 µg/mL | 0.2 mg/L (≈ 0.579 µM) | 0.78 mg/L (≈ 2.26 µM) | 3.13 mg/L (≈ 9.06 µM) | 0.2 mg/L (≈ 0.579 µM) | 0.78 mg/L (≈ 2.26 µM) | 1.56 mg/L (≈ 4.52 µM) |
| CN1C[C@@H]2C[C@H]1CN2c1cc2c(cc1F)c(=O)c(C(=O)O)cn2-c1ccc(F)cc1F | 0.005 mg/L (≈ 0.0116 µM) | 0.78 mg/L (≈ 1.82 µM) | 0.78 mg/L (≈ 1.82 µM) | 1.56 mg/L (≈ 3.63 µM) | 0.1 mg/L (≈ 0.233 µM) | 0.78 µg/mL | 0.05 mg/L (≈ 0.116 µM) | 0.01 mg/L (≈ 0.0233 µM) | 0.2 mg/L (≈ 0.466 µM) | 0.1 mg/L (≈ 0.233 µM) | > 3.13 mg/L | 0.2 mg/L (≈ 0.466 µM) |
| O=C(O)c1cn(C2CC2)c2c(F)c(N3C[C@@H]4C[C@H]3CN4)c(F)cc2c1=O | < 0.005 mg/L | 0.39 mg/L (≈ 1.08 µM) | 1.56 mg/L (≈ 4.32 µM) | 0.39 mg/L (≈ 1.08 µM) | 0.01 mg/L (≈ 0.0277 µM) | 0.09 µg/mL | 0.005 mg/L (≈ 0.0138 µM) | 0.005 mg/L (≈ 0.0138 µM) | 0.01 mg/L (≈ 0.0277 µM) | 0.39 mg/L (≈ 1.08 µM) | 1.56 mg/L (≈ 4.32 µM) | 0.05 mg/L (≈ 0.138 µM) |
| O=C(O)c1cn(C2CC2)c2c(F)c(N3CCN4CCC3CC4)c(F)cc2c1=O | 0.01 mg/L (≈ 0.0257 µM) | 0.39 mg/L (≈ 1 µM) | 0.1 mg/L (≈ 0.257 µM) | 0.39 mg/L (≈ 1 µM) | 0.01 mg/L (≈ 0.0257 µM) | 0.39 µg/mL | 0.01 mg/L (≈ 0.0257 µM) | 0.002 mg/L (≈ 0.00514 µM) | 0.01 mg/L (≈ 0.0257 µM) | 0.05 mg/L (≈ 0.128 µM) | 0.78 mg/L (≈ 2 µM) | 0.1 mg/L (≈ 0.257 µM) |
| CCn1cc(C(=O)O)c(=O)c2cc(F)c(N3C[C@H]4CCC[C@@H](C3)N4C)cc21 | 0.2 mg/L (≈ 0.536 µM) | 6.25 mg/L (≈ 16.7 µM) | 1.56 mg/L (≈ 4.18 µM) | 6.25 mg/L (≈ 16.7 µM) | 1.56 mg/L (≈ 4.18 µM) | 3.12 µg/mL | 0.1 mg/L (≈ 0.268 µM) | 0.78 mg/L (≈ 2.09 µM) | 1.56 mg/L (≈ 4.18 µM) | 0.1 mg/L (≈ 0.268 µM) | 6.25 mg/L (≈ 16.7 µM) | 0.39 mg/L (≈ 1.04 µM) |
| CN1C[C@@H]2C[C@H]1CN2c1c(F)cc2c(=O)c(C(=O)O)cn(-c3ccc(F)cc3)c2c1F | 0.05 mg/L (≈ 0.116 µM) | > 3.13 mg/L | 3.13 mg/L (≈ 7.29 µM) | > 1.56 mg/L | 0.2 mg/L (≈ 0.466 µM) | 0.39 µg/mL | 0.2 mg/L (≈ 0.466 µM) | 0.02 mg/L (≈ 0.0466 µM) | 0.39 mg/L (≈ 0.908 µM) | 0.39 mg/L (≈ 0.908 µM) | 1.56 mg/L (≈ 3.63 µM) | 0.39 mg/L (≈ 0.908 µM) |
